From ChEMBL document CHEMBL4342528, “Discovery of a First-in-Class Protein Arginine Methyltransferase 6 (PRMT6) Covalent Inhibitor” (J Med Chem, 2020)
Active and inactive are the calls of the source. The calls are words filed in the database; no cut-off is given here.

Tests used:
[1] = molecular target: Histone-lysine N-methyltransferase NSD3 (Homo sapiens) (UniProt Q9BZ95); assay: Inhibition of NSD3 (unknown origin) at 10 uM using [3H-SAM] and nucleosome as substrate incubated for 1 hr by scintillation proximity assay
Summary of the method: (§1)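 Panel of 33 methyltransferases (22 PKMTs, 3 DNMTs, 8 PRMTs), each tested at 10 and 50 μM compound. Activity was read as ³H-methyl transfer from ³H-SAM in a radiometric assay done as previously described.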

Homo sapiens [2] = organism: Homo sapiens; assay: Inhibition of DNMT3A/3L (unknown origin) at 50 uM using un-biotinylated Poly(2'-deoxyinosinic-2'-deoxycytidylic acid) substrate using [3H-SAM] at 50 uM incubated for 1 hr by scintillation proximity assay relative to control; summary of the method: as §1
[3] = molecular target: T1, Protein arginine N-methyltransferase 6 (Homo sapiens, UniProt Q96LA8); assay: Inhibition of Flag-tagged PRMT6 (unknown origin) expressed in HEK293 cells incubated for 20 hrs assessed as reduction in H3R2me2a levels; type: cell-based
[4] = molecular target: Histone-lysine N-methyltransferase SETD7 (Homo sapiens) (UniProt Q8WTS6); assay: Inhibition of SETD7 (unknown origin) at 50 uM assessed as reduction in incorporation of [3H]-labeled methyl group into biotinylated substrate using [3H-SAM] at 50 uM incubated for 1 hr by scintillation proximity assay relative to control; summary of the method: as §1
Chain of Histone-lysine N-methyltransferase SETD7 (Homo sapiens) (Q8WTS6 whole entry): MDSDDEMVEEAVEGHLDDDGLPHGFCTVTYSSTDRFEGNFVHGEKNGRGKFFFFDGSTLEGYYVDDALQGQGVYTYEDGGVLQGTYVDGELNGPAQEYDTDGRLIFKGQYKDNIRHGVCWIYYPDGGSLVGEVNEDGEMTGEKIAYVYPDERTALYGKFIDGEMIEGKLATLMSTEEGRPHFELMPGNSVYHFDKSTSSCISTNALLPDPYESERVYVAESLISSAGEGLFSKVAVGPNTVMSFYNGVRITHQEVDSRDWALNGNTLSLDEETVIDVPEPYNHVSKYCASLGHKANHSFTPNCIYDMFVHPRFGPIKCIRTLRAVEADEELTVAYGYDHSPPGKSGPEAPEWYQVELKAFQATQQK

[5] = molecular target: Histone-lysine N-methyltransferase EHMT2 (Homo sapiens) (UniProt Q96KQ7); assay: Inhibition of G9a (unknown origin) assessed as reduction in incorporation of [3H]-labeled methyl group into biotinylated substrate using [3H-SAM] at 10 uM incubated for 1 hr by scintillation proximity assay; summary of the method: as §1
[6] = molecular target: Protein arginine N-methyltransferase 8 (Homo sapiens, UniProt Q9NR22); assay: Inhibition of PRMT8 (unknown origin) assessed as reduction in incorporation of [3H]-labeled methyl group into biotinylated substrate using [3H-SAM] at 50 uM incubated for 1 hr by scintillation proximity assay relative to control; summary of the method: as §1
Chain of Protein arginine N-methyltransferase 8 (Q9NR22 2-394 limits assumed): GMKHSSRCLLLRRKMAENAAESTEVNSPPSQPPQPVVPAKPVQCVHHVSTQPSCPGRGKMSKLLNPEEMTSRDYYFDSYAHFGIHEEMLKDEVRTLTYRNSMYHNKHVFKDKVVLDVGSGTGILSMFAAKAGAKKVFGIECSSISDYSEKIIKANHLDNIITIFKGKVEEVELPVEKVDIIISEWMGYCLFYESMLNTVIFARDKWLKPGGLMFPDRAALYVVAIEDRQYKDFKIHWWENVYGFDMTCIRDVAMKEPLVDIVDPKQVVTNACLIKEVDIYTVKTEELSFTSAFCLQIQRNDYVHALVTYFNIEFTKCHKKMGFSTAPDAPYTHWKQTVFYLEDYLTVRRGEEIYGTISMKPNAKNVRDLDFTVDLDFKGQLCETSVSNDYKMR

[7] = molecular target: Protein arginine N-methyltransferase 7 (Homo sapiens) (UniProt Q9NVM4); assay: Inhibition of PRMT7 (unknown origin) assessed as reduction in incorporation of [3H]-labeled methyl group into biotinylated substrate using [3H-SAM] at 10 uM incubated for 1 hr by scintillation proximity assay; summary of the method: as §1
Chain of Protein arginine N-methyltransferase 7 (Homo sapiens) (Q9NVM4 whole entry): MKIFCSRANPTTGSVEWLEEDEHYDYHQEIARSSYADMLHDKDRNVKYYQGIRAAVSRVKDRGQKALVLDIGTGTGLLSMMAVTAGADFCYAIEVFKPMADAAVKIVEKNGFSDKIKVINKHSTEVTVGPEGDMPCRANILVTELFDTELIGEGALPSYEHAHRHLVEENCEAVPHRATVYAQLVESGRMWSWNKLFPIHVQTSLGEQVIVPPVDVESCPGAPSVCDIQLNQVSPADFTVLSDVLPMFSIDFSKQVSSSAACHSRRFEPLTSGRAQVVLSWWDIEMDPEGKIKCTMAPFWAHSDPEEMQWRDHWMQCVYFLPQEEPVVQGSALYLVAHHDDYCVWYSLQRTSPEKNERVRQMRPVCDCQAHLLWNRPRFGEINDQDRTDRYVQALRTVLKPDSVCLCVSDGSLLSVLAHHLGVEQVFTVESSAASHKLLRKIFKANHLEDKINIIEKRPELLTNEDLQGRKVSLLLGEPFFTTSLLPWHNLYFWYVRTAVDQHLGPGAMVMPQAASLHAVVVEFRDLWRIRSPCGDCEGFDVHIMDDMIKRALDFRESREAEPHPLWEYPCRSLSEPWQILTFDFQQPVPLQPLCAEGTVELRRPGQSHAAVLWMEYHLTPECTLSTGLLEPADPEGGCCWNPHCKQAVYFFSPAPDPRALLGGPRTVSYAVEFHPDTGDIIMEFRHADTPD

[8] = molecular target: N-lysine methyltransferase KMT5A (Homo sapiens) (UniProt Q9NQR1); assay: Inhibition of SETD8 (unknown origin) assessed as reduction in incorporation of [3H]-labeled methyl group into biotinylated substrate using [3H-SAM] at 10 uM incubated for 1 hr by scintillation proximity assay; summary of the method: as §1
Chain of N-lysine methyltransferase KMT5A (Homo sapiens) (Q9NQR1 whole entry): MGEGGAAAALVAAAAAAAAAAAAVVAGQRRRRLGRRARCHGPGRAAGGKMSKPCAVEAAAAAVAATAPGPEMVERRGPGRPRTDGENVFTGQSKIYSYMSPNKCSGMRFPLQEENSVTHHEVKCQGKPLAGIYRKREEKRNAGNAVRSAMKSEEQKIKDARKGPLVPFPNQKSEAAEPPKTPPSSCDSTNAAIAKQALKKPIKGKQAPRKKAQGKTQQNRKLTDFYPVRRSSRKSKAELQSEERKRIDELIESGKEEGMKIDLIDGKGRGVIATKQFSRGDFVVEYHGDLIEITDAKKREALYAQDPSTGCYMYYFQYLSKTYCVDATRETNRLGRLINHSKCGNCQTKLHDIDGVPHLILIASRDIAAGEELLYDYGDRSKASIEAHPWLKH

[9] = molecular target: T2, Protein arginine N-methyltransferase 3 (Homo sapiens, UniProt O60678); assay: Inhibition of PRMT3 (unknown origin) assessed as reduction in incorporation of [3H]-labeled methyl group into biotinylated substrate using [3H-SAM] at 50 uM incubated for 1 hr by scintillation proximity assay relative to control; summary of the method: as §1
Target sequence in this assay (O60678 2-531 limits assumed): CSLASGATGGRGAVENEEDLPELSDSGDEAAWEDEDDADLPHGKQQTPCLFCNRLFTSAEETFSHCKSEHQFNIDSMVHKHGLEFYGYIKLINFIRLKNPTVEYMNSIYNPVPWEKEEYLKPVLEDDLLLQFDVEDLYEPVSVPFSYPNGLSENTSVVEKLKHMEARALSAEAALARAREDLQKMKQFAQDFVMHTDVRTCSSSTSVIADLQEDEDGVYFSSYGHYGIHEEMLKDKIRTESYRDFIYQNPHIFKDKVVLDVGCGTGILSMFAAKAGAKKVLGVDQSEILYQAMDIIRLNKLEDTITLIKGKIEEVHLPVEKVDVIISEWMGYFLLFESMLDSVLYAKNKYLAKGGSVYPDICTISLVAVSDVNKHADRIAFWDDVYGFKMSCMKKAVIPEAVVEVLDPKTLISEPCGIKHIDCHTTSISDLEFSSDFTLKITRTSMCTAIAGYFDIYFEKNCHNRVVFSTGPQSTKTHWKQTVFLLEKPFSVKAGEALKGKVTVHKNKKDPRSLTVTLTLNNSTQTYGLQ

Homo sapiens [10] = organism: Homo sapiens; assay: Selectivity index, ratio of IC50 for human PRMT4 to IC50 for human PRMT6
[11] = molecular target: Histone-lysine N-methyltransferase KMT5B (Homo sapiens) (UniProt Q4FZB7); assay: Inhibition of SUV420H1 (unknown origin) assessed as reduction in incorporation of [3H]-labeled methyl group into biotinylated substrate using [3H-SAM] at 10 uM incubated for 1 hr by scintillation proximity assay
Chain of Histone-lysine N-methyltransferase KMT5B (Homo sapiens) (Q4FZB7 whole entry, looked up): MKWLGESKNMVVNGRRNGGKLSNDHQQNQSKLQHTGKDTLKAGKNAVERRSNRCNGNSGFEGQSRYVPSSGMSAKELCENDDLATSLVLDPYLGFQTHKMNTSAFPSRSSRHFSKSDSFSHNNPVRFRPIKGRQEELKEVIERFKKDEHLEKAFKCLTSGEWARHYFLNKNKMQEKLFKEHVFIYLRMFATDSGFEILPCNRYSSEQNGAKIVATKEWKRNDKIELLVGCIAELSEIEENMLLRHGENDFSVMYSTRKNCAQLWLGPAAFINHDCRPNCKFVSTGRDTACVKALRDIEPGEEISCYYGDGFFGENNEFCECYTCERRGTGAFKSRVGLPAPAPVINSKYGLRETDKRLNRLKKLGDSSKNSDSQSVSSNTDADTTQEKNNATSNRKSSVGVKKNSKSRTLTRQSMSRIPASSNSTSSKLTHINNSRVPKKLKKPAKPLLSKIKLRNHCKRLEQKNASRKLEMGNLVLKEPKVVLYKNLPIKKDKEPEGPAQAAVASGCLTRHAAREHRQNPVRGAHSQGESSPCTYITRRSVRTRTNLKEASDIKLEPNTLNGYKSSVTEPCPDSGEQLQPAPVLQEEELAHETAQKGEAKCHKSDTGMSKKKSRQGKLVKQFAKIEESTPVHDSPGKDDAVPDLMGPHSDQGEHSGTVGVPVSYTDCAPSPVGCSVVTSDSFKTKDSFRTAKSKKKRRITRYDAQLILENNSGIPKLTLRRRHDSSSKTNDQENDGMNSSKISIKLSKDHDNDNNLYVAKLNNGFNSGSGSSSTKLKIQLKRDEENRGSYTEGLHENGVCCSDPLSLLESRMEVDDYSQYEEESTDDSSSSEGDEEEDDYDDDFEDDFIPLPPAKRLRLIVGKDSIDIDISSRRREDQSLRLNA

[12] = molecular target: T3, Histone-arginine methyltransferase CARM1 (Homo sapiens) (UniProt Q86X55); assay: Inhibition of PRMT4 (unknown origin) assessed as reduction in incorporation of [3H]-labeled methyl group into biotinylated substrate using [3H-SAM] at 10 uM incubated for 1 hr by scintillation proximity assay; summary of the method: as §1
T3 sequence (whole entry): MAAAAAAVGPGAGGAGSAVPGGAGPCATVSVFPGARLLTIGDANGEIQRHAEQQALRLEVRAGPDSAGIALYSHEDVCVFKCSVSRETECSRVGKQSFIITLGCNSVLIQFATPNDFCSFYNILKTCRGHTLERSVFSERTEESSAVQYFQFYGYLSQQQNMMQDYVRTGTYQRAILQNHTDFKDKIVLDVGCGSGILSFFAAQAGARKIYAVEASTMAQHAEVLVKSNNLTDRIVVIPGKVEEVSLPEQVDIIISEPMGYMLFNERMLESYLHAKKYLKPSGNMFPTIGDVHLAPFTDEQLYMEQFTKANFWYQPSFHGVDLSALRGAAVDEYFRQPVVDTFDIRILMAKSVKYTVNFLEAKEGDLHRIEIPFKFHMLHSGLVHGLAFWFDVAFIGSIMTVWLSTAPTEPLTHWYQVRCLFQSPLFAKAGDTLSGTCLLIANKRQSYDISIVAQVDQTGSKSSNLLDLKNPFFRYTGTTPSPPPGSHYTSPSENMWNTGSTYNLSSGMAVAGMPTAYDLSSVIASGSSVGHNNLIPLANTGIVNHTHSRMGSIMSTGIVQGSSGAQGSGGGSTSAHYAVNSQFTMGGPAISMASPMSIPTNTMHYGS

[13] = molecular target: T1, Protein arginine N-methyltransferase 6; assay: Time dependent inhibition of human PRMT6 pre-incubated for 1 to 30 mins using [3H]SAM as donor and [3H]methylated biotin-labeled peptide as substrate by scintillation proximity assay; settings: TDE = time-dependent effect
Target sequence in this assay (Q96LA8 whole entry, looked up): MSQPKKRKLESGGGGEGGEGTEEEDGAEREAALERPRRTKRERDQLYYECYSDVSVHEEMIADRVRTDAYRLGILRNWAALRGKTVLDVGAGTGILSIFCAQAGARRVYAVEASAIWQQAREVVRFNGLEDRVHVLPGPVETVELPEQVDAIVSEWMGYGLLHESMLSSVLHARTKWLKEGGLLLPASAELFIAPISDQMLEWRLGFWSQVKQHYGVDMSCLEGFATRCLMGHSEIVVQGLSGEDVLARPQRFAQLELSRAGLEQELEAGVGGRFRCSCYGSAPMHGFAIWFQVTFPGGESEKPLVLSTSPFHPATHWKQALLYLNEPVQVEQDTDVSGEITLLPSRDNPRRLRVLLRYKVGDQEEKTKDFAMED

[14] = molecular target: Histone-lysine N-methyltransferase SUV39H2 (Homo sapiens) (UniProt Q9H5I1); assay: Inhibition of SUV39H2 (unknown origin) assessed as reduction in incorporation of [3H]-labeled methyl group into biotinylated substrate using [3H-SAM] at 10 uM incubated for 1 hr by scintillation proximity assay
Chain of Histone-lysine N-methyltransferase SUV39H2 (Homo sapiens) (Q9H5I1 whole entry): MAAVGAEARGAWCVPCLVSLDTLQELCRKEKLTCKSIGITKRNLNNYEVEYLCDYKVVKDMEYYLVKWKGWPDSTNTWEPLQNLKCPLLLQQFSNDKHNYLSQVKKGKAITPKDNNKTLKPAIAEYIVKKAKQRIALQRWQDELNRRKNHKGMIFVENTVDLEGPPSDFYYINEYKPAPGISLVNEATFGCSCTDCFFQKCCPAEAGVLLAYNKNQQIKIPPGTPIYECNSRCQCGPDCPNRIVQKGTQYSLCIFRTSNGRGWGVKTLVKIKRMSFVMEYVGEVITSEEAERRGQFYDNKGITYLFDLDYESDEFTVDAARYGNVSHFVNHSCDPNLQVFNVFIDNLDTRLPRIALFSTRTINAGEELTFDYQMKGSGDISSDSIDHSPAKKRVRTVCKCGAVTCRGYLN

[15] = molecular target: Histone-lysine N-methyltransferase EHMT1 (Homo sapiens) (UniProt Q9H9B1); assay: Inhibition of GLP (unknown origin) assessed as reduction in incorporation of [3H]-labeled methyl group into biotinylated substrate using [3H-SAM] at 10 uM incubated for 1 hr by scintillation proximity assay; summary of the method: as §1
[16] = molecular target: Protein arginine N-methyltransferase 7 (Homo sapiens) (UniProt Q9NVM4); assay: Inhibition of PRMT7 (unknown origin) at 50 uM assessed as reduction in incorporation of [3H]-labeled methyl group into biotinylated substrate using [3H-SAM] at 50 uM incubated for 1 hr by scintillation proximity assay relative to control; summary of the method: as §1
[17] = molecular target: T2, Protein arginine N-methyltransferase 3; assay: Inhibition of PRMT3 (unknown origin) expressed in HEK293T cells were co-transfected with GFP-tagged histone H4 peptide assessed as reduction in H4R3 arginine asymmetric dimethylation at 0.2 to 20 uM incubated for 20 hrs; type: cell-based
Target sequence in this assay (O60678 2-531 limits assumed): as the sequence (O60678 2-531 limits assumed) above

[18] = molecular target: T1, Protein arginine N-methyltransferase 6; assay: Inhibition of human PRMT6 assessed as Kinact/Ki ratio pre-incubated for 1 to 30 mins using [3H]SAM as donor and [3H]methylated biotin-labeled peptide as substrate by scintillation proximity assay
Target sequence in this assay (Q96LA8 whole entry, looked up): as the sequence (Q96LA8 whole entry, looked up) above

[19] = molecular target: T2, Protein arginine N-methyltransferase 3; assay: Inhibition of human PRMT3 using [3H]SAM as donor and [3H]methylated biotin-labeled peptide as substrate by scintillation proximity assay
Summary of the method: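 Compound titrated into the reaction; 1 h enzyme–compound preincubation stated for PRMT6. Methylated peptide captured on streptavidin/scintillant-coated plates and counted (cpm). IC50 from concentration–response, triplicate, mean ± SD.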
Target sequence in this assay (O60678 whole entry): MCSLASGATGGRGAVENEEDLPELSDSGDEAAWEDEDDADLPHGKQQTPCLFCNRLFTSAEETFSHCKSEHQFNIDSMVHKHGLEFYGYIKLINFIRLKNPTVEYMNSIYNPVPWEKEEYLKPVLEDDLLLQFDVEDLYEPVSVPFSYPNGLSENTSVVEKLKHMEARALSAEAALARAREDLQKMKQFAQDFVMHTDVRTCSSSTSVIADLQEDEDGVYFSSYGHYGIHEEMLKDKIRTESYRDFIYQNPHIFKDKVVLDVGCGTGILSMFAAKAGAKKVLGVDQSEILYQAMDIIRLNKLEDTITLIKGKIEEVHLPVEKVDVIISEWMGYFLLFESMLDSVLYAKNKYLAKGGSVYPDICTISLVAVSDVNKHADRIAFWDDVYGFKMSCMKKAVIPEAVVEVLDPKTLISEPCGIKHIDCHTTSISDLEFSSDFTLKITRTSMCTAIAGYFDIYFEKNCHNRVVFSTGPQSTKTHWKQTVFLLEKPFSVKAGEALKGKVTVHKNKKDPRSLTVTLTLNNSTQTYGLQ

C=CC(=O)Nc1cccc(-c2c[nH]cc2CN(C)CCN)c1
inhibition [1]: inactive | inhibition (Homo sapiens [2]): > 50% | IC50 [3]: 1300 nM | inhibition [3]: Dose-dependent effect | inhibition [4]: > 50% | inhibition [5]: inactive | inhibition [6]: > 50% | inhibition [7]: inactive | inhibition [8]: inactive | inhibition [9]: > 50% | Ratio IC50 (Homo sapiens [10]): 27 | inhibition [11]: inactive | inhibition [12]: > 90% | inhibition [13]: Tde | inhibition [14]: inactive | inhibition [15]: inactive | inhibition [16]: > 50% | inhibition [17]: inactive | Ratio [18]: 8.3 ×10⁴ /M/s | IC50 [19]: 3000 nM
